The target in series [1] is T1, Secreted frizzled-related protein 1 (Homo sapiens) (UniProt Q8N474).
T1 sequence (whole entry): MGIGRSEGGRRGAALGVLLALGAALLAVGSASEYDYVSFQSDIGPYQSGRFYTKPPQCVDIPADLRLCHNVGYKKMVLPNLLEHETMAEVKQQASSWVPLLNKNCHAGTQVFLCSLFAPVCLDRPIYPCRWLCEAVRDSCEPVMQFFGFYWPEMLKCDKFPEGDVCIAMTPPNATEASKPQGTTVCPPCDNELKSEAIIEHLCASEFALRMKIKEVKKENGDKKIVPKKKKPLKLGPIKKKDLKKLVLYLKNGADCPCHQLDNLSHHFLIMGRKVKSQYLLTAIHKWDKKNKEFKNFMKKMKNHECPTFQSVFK
The series can be described thus: Inhibition of human sFRP1 expressed in human U2OS assessed as fold induction in luciferase activity at 15 uM by TCF-luciferase reporter gene assay relative to control. The gist of the method:
(§1)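 U2OS human osteosarcoma cells transfected with human sFRP-1, Wnt-3 and a TCF-luciferase reporter (canonical Wnt read-out). Inhibitor tested at 15 µM or 30 µM. Luciferase signal without inhibitor set at 1; fold induction measured in quadruplicate.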
(Reporter assays use an easily measured gene product as a stand-in for the process of interest.)

A short description of series [2]: Metabolic stability in rat microsomes assessed as half life. In kind it is ADME, Microsome.
Series [3] is described as follows: Aqueous solubility at pH 7.4. The series is classed as physicochemical. The conditions noted are these: buffer.
The target in series [4] is CYP2C9 (Homo sapiens, UniProt P11712). In words: Inhibition of CYP2C9 at 3 uM. The series is classed as ADME.
Series [5] deals with CYP3A4 (Homo sapiens, UniProt P08684). In words: Inhibition of CYP3A4 at 3 uM. In kind it is ADME.
Series [6] addresses T2, Secreted frizzled-related protein 1 (Homo sapiens, UniProt Q8N474).
T2 sequence (Q8N474 whole entry): T1 sequence (whole entry)
The series can be described thus: Inhibition of human sFRP1 expressed in human U2OS assessed as luciferase activity by TCF-luciferase reporter gene assay. The gist of the method: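 Cell-based functional assay in U2OS human osteosarcoma cells transfected with human sFRP-1, Wnt-3 and a TCF-luciferase reporter gene measuring canonical Wnt pathway activation; EC50 derived from luciferase signal.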

The nature of series [7]: Increase in bone formation in mouse calvaria assessed as increase in bone area at 5 uM after 7 days relative to control. In kind it is functional.
Series [8] deals with CYP2D6 (Homo sapiens, UniProt P10635). In words: Inhibition of CYP2D6 at 3 uM. The series is classed as ADME.
The species named for series [9] is Mus musculus. In words: Increase in bone formation in mouse calvaria assessed as number of osteoblast on bone surface at 5 uM after 7 days relative to control. The series is classed as functional.
The nature of series [10]: Metabolic stability in human microsomes assessed as half life. The series is classed as ADME, Microsome.
Series [11] deals with T2, Secreted frizzled-related protein 1. The series can be described thus: Binding affinity to human sFRP1 by fluorescence spectroscopy. The gist of the method:
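Binding constant (K_D) taken from changes in intrinsic tryptophan fluorescence of sFRP-1 on inhibitor binding; excitation 295 nm, emission 340 nm. Stoichiometry of binding also determined.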

The target of series [12] is T1, Secreted frizzled-related protein 1 (Homo sapiens). In words: Inhibition of human sFRP1 expressed in human U2OS assessed as fold induction in luciferase activity at 30 uM by TCF-luciferase reporter gene assay relative to control. The gist of the method: as §1

Experimental findings from ChEMBL document CHEMBL1151763, “Identification of diarylsulfone sulfonamides as secreted frizzled related protein-1 (sFRP-1) inhibitors” (J Med Chem, 2008) are described below.

≈ marks a conversion by molar mass, not a printed value. Calls of active or inactive are those of the source. The calls are words filed in the database; no cut-off is given here.

Sequence of CYP2C9 (P11712 whole entry): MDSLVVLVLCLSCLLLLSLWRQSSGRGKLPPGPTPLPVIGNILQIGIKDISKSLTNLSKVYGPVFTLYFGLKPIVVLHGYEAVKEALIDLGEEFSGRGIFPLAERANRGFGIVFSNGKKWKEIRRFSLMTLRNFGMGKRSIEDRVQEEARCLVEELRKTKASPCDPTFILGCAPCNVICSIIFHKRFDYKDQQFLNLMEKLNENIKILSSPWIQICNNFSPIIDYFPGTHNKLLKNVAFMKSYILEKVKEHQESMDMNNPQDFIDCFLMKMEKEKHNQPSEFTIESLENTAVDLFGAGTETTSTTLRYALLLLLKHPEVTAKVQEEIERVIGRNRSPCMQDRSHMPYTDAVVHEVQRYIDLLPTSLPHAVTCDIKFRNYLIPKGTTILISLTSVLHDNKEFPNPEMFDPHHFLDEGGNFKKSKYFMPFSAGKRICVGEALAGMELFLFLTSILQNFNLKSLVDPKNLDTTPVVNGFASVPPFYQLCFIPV
Sequence of CYP2D6 (P10635 whole entry): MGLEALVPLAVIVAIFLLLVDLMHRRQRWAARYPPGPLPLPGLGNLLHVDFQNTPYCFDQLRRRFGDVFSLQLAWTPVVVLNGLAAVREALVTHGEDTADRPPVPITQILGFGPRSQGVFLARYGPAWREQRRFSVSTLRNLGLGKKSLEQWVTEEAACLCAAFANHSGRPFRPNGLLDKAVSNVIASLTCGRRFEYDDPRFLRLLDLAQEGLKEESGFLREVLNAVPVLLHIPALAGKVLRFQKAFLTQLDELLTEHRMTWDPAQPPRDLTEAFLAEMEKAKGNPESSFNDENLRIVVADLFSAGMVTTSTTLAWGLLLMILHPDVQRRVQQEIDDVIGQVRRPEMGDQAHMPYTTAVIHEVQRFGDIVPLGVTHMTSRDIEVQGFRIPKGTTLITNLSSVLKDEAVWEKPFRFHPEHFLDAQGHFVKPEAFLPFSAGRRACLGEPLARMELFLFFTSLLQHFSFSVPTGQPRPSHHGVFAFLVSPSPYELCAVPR
Sequence of CYP3A4 (P08684 whole entry): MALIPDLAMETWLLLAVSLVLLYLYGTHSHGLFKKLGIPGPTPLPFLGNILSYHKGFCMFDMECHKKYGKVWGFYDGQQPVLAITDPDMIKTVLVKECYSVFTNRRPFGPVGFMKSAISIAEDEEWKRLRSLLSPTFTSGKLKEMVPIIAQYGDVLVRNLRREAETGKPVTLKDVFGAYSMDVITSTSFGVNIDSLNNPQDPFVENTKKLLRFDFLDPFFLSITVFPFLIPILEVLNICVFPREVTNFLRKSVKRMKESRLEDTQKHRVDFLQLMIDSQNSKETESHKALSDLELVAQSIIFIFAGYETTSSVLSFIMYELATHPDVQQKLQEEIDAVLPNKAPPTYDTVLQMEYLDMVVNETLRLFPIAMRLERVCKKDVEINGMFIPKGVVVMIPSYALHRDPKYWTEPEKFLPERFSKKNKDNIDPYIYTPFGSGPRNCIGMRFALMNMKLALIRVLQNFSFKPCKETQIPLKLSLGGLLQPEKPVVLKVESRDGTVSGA

On to `Cc1ccc(S(=O)(=O)c2ccccc2)cc1S(=O)(=O)N(C)CCc1ccccc1`, for which the fold change (FC) in series [1] is < 1.

With `CCc1ccc(S(=O)(=O)c2ccccc2)cc1S(=O)(=O)NCCc1ccc(OC)c(OC)c1`, in series [2], the half-life was determined as 1 min. In series [3], this compound displayed a solubility of 1 µg/mL (≈ 2.04 µM). For the same compound, the inhibition at 3 µM in [4] is 84%; in series [5], 96%; in series [8], 11%. In series [6], the concentration giving a half-maximal response (EC50) is 6.97 µM. For the same compound, the fold change (FC) in series [1] was 3. The Activity in series [7] is 50%. For the same compound, the result in series [9] was Active.

With `CCc1ccc(S(=O)(=O)c2ccccc2)cc1S(=O)(=O)NCCCN(C)C`, the half-life in series [2] amounted to 12 min; in [10], 26.7 min. This compound also yielded a solubility in [3] of 26 µg/mL (≈ 63.3 µM). The inhibition at 3 µM in [4] stood at 14%; in [5], 43%; in series [8] it was 9%. For the same compound, the concentration giving a half-maximal response (EC50) in series [6] was found to be 1.27 µM. Also, in [1], the fold change (FC) was determined as 3.3.

Regarding `Cc1ccc(S(=O)(=O)c2ccc(C)c(S(=O)(=O)NCCc3ccccc3)c2)cc1`, in series [1], the fold change (FC) stood at 2.2.

Take `O=S(=O)(NCCc1ccccc1)c1cccc(S(=O)(=O)c2ccccc2)c1`: the fold change (FC) in series [1] was < 1.

Consider `Cc1ccc(S(=O)(=O)c2ccc(F)cc2)cc1S(=O)(=O)NCCc1ccccc1`, for which the fold change (FC) in [1] is 2.7.

In the case of `Cc1ccc(S(=O)(=O)c2ccccc2)cc1S(=O)(=O)NCCCc1ccccc1`, in series [1], the fold change (FC) turned out to be 1.3.

Regarding `Cc1ccc(S(=O)(=O)c2ccccc2)cc1S(=O)(=O)NCCc1ccccc1`, the half-life in series [2] amounted to 5 min. The solubility in series [3] worked out at 1 µg/mL (≈ 2.41 µM). Moreover, the values for the inhibition at 3 µM in series [4], in [5] and in series [8] were 41%, 70% and 12%, respectively. In addition, the dissociation constant Kd in [11] stood at 0.35 µM. Further, the EC50 in series [6] was determined as 3.88 µM. Also, the fold change (FC) in [1] turned out to be 2.5.

On to `Cc1ccc(S(=O)(=O)c2ccc(Cl)cc2)cc1S(=O)(=O)Nc1ccccc1`, for which, in series [12], the fold change (FC) is 1.

In the case of `CCc1ccc(S(=O)(=O)c2ccccc2)cc1S(=O)(=O)NCCCN1CCCC1`, the half-life in [2] was found to be 16 min. For the same compound, the solubility in series [3] was > 100 µg/mL. Moreover, the inhibition at 3 µM in series [4] is 25%; in series [5], 78%; in series [8] it was 25%. The EC50 in series [6] was found to be 9 µM. In [1], the fold change (FC) came out at 4.2.

Take `CCc1ccc(S(=O)(=O)c2ccccc2)cc1S(=O)(=O)NCCc1ccccc1`: in series [1], the fold change (FC) came out at 3.3.

For `COc1ccc(S(=O)(=O)c2ccccc2)cc1S(=O)(=O)NCCc1ccccc1`, the fold change (FC) in [1] was 1.5.

With `Cc1ccc(S(=O)(=O)c2ccccc2)cc1S(=O)(=O)NCc1ccccc1`, the fold change (FC) in series [12] was < 1.

One may read the half-life as the time in which the quantity being followed falls by half. A word on the solubility: it is the concentration that dissolves in the medium under given conditions. A word on the inhibition: it is how much of the control response was suppressed. The EC50 is the concentration needed to bring the measured effect to its halfway point. Broadly, the Kd is a measure of binding affinity in units of concentration. High values mean a looser complex, low ones a tighter complex.
